# Results published in ChEMBL document CHEMBL1143012, “Synthesis and pharmacological in vitro and in vivo evaluations of novel triazole derivatives as ligands of the ghrelin receptor. 1” (J Med Chem, 2007).
# pEC50, pIC50: −log10 of the molar value. Square brackets hold non-standard residues; d marks the D form. Peptide text beside a SMILES is read from it. dTrp(2-Me) = Cc1[nH]c2ccccc2c1C[C@@H](N)C(=O)O
# How the values were obtained:
# [1] = molecular target: T1, Growth hormone secretagogue receptor type 1 (Homo sapiens, UniProt Q92847); assay: Displacement of [125I-His9]ghrelin from human GHS1a receptor expressed in LLC PK1 cells; type: cell-based
# Outline: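 Membranes from LLC PK-1 cells transiently electroporated with hGHS-R1a (harvested about 48 h), 10 µg protein, incubated 60 min at 25 °C with 60 pM 125I-His9-ghrelin in Tris pH 7.3/MgCl2/EDTA/bacitracin buffer. Filtered, washed, gamma counted; nonspecific binding with 10 µM ghrelin. Triplicates, at least three experiments.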
# [2] = molecular target: T1, Growth hormone secretagogue receptor type 1; assay: Activity at human GHS1a receptor expressed in CHO cells assessed as intracellular calcium mobilization relative to 0.1 uM ghrelin; type: functional, cell-based
# [3] = molecular target: T1, Growth hormone secretagogue receptor type 1; assay: Agonist activity at human GHS1a receptor expressed in CHO cells assessed as induction of intracellular calcium mobilization; type: functional, cell-based; conditions: for Activity: filed as partial agonist
# Outline: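 CHO cells transiently expressing hGHS-R1a via electroporation, Fluo-4AM loaded (1 µM, 1 h, 37 °C), calcium fluorescence read 60 s at ex 485/em 525 nm. EC50 from agonist dose-response curves, response as percentage of maximal signal from 10 µM ghrelin; triplicates, means of at least three experiments.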
# Rattus norvegicus [4] = assay: Stimulation of cumulative food intake per 100 g body weight in Sprague-Dawley rat at 160 ug/kg, sc at 6 hrs; type: functional
# Outline: (§1)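 Male Sprague-Dawley rats (125-150 g), singly housed and trained, given compound sc alone (cumulative food intake as g/100 g body weight, weighed hourly to 6 h); percentage variation calculated as (compound minus hexarelin 80 µg/kg intake)/hexarelin intake at 6 h. Mean ± SEM, ANOVA with Dunnett's test.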
# Rattus norvegicus [5] = assay: Stimulation of cumulative food intake in Sprague-Dawley rat at 160 ug/kg, sc at 6 hrs relative to 80 ug/kg hexarelin; type: functional; outline: as §1
# [6] = molecular target: T1, Growth hormone secretagogue receptor type 1; assay: Antagonist activity at human GHS1a receptor expressed in CHO cells assessed as inhibition of ghrelin-induced intracellular calcium mobilization; type: functional, cell-based
# Outline: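 Calcium flux (Fluo-4AM, ex 485/em 525 nm) in CHO cells transiently expressing hGHS-R1a. Antagonist inhibition curves against 0.1 µM ghrelin give IC50; Kb by Cheng-Prusoff, with Schild analysis of ghrelin EC50 shifts for pA2 and exact Kb. Signal as percentage of 10 µM ghrelin response; duplicates, at least three experiments.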
# Rattus norvegicus [7] = assay: Inhibition of hexarelin-stimulated cumulative food intake in Sprague-Dawley rat at 20 ug/kg, sc at 6 hrs; type: functional
# Outline: (§2)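 Male Sprague-Dawley rats (125-150 g), singly housed, acclimated and trained. Compound given sc at 0, 20, 80, 160 or 320 µg/kg at -10 min, then hexarelin 80 µg/kg sc at time 0. Food weighed hourly for 6 h, normalized as g/100 g body weight; 7-8 determinations, one-way ANOVA with Dunnett's test.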
# Rattus norvegicus [8] = assay: Inhibition of hexarelin-stimulated cumulative food intake in Sprague-Dawley rat at 80 ug/kg, sc at 6 hrs; type: functional; outline: as §2
# Rattus norvegicus [9] = assay: Inhibition of hexarelin-stimulated cumulative food intake in Sprague-Dawley rat at 160 ug/kg, sc at 6 hrs; type: functional; outline: as §2
# Rattus norvegicus [10] = assay: Inhibition of hexarelin-stimulated cumulative food intake in Sprague-Dawley rat at 320 ug/kg, sc at 6 hrs; type: functional; outline: as §2
# Rattus norvegicus [11] = assay: Effect on growth hormone secretion in Sprague-Dawley rat at 160 ug/kg, sc; type: functional
# Outline: (§3)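 Male 10-day-old Sprague-Dawley pups (~25 g), groups of eight, separated from dams 1 h before. Compounds in DMSO diluted with saline, sc; hexarelin 80 µg/kg, test compound 160 µg/kg; with combined treatment compound given 10 min before hexarelin. Killed 15 min later; plasma GH by rat GH enzyme immunoassay, ng/mL.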
# Rattus norvegicus [12] = assay: Stimulation of cumulative food intake in Sprague-Dawley rat at 80 ug/kg, sc at 6 hrs; type: functional; outline: as §1
# Rattus norvegicus [13] = assay: Effect on growth hormone secretion in Sprague-Dawley rat at 80 ug/kg, sc; type: functional; outline: as §3
# T1 sequence (Q92847 whole entry): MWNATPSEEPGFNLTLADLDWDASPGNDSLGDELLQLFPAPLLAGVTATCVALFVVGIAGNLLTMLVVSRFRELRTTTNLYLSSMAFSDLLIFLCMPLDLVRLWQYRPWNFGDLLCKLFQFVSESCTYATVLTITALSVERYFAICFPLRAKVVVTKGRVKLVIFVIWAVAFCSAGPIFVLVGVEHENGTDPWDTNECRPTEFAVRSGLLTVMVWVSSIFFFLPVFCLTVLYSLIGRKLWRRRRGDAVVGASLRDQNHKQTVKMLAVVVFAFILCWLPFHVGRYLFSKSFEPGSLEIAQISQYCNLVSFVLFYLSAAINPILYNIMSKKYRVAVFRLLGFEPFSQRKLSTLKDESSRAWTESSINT
Structure (SMILES),pIC50 [1],Activity [2] [%],Activity (Rattus norvegicus [4]) [g],Activity (Rattus norvegicus [5]) [%],further results
CC(C)(N)C(=O)N[C@H](Cc1c[nH]c2ccccc12)c1nnc(CCc2c[nH]c3ccccc23)n1Cc1ccc(Cl)c(Cl)c1,7.26,28,0.41,-45,Activity [3]: Partial agonist
COc1ccc(Cn2c(Cc3c[nH]c4ccccc34)nnc2[C@@H](Cc2c[nH]c3ccccc23)NC(=O)C(C)(C)N)cc1,6.18,0,–,–,Activity ([6]; filed as antagonist): Antagonist
CC(C)(N)C(=O)N[C@H](Cc1c[nH]c2ccccc12)c1nnc(CCCc2c[nH]c3ccccc23)n1CCc1ccccc1,7.96,18,0.75,-21,pEC50 [3]: 7.82
CC(C)(N)C(=O)N[C@H](Cc1c[nH]c2ccccc12)c1nnc(CCc2c[nH]c3ccccc23)n1CCc1c[nH]c2ccccc12,6.82,82,0.27,-25,Activity [3]: Partial agonist
Cc1ccc(Cn2c(CCCc3ccccc3)nnc2[C@@H](Cc2c[nH]c3ccccc23)NC(=O)C(C)(C)N)cc1,7.68,16,0.74,-55,pEC50 [3]: 7.92
COc1ccc(Cn2c(CCc3ccccc3)nnc2[C@@H](Cc2c[nH]c3ccccc23)NC(=O)C(C)(C)N)cc1,7.96,0,0.2,-10,Kb [6]: 5 nM
COc1cc(Cn2c(CCc3ccccc3)nnc2[C@@H](Cc2c[nH]c3ccccc23)NC(=O)C(C)(C)N)cc(OC)c1,< 6.00,0,–,–,Activity ([6]; filed as antagonist): Antagonist
CC(C)(N)C(=O)N[C@H](Cc1c[nH]c2ccccc12)c1nnc(CCCc2c[nH]c3ccccc23)n1CCc1c[nH]c2ccccc12,7.85,85,0.22,54,pEC50 [3]: 6.85
CC(C)(N)C(=O)N[C@H](Cc1c[nH]c2ccccc12)c1nnc(CCCc2c[nH]c3ccccc23)n1Cc1ccccc1,7.48,30,0.01,-97,pEC50 [3]: 7.31; Activity (Rattus norvegicus [7]): 0.46 g; Activity (Rattus norvegicus [8]): 0.25 g; Activity (Rattus norvegicus [9]): 0.25 g; Activity (Rattus norvegicus [10]): 0.08 g; Activity (Rattus norvegicus [11]): 13 ng/mL
COc1ccc(Cn2c(CCCc3ccccc3)nnc2[C@@H](Cc2c[nH]c3ccccc23)NC(=O)C(C)(C)N)cc1,–,0,–,–,Kb [6]: 14 nM
COc1ccccc1Cn1c(Cc2ccccc2)nnc1[C@@H](Cc1c[nH]c2ccccc12)NC(=O)C(C)(C)N,6.39,66,–,–,Activity ([6]; filed as partial agonist): Partial agonist
COc1ccc(Cn2c(CCCc3c[nH]c4ccccc34)nnc2[C@@H](Cc2c[nH]c3ccccc23)NC(=O)C(C)(C)N)cc1,6.84,0,–,–,Kb [6]: 12 nM
COc1ccc(Cn2c(CCc3ccccc3)nnc2[C@@H](Cc2c[nH]c3ccccc23)NC(=O)C(C)(C)N)c(OC)c1,7.22,0,–,–,Kb [6]: 17 nM
COc1ccccc1Cn1c(CCc2c[nH]c3ccccc23)nnc1[C@@H](Cc1c[nH]c2ccccc12)NC(=O)C(C)(C)N,–,50,–,–,Activity ([6]; filed as partial agonist): Partial agonist
Cc1[nH]c2ccccc2c1C[C@@H](NC(=O)[C@@H](N)Cc1c[nH]cn1)C(=O)N[C@@H](C)C(=O)N[C@@H](Cc1c[nH]c2ccccc12)C(=O)N[C@H](Cc1ccccc1)C(=O)N[C@@H](CCCCN)C(N)=O [EXAMORELIN] (H-H[dTrp(2-Me)]AW[dF]K-NH2),–,–,–,–,Activity (Rattus norvegicus [12]): 1.01 g; Activity (Rattus norvegicus [13]): 170 ng/mL
COc1ccc(Cn2c(Cc3ccccc3)nnc2[C@@H](Cc2c[nH]c3ccccc23)NC(=O)C(C)(C)N)cc1,6.92,0,0.17,-31,Activity ([6]; filed as antagonist): Antagonist
COc1ccc(Cn2c(CCc3c[nH]c4ccccc34)nnc2[C@@H](Cc2c[nH]c3ccccc23)NC(=O)C(C)(C)N)c(OC)c1,6.97,0,0.06,-63,Kb [6]: 14 nM
COc1ccc(Cn2c(Cc3ccccc3)nnc2[C@@H](Cc2c[nH]c3ccccc23)NC(=O)C(C)(C)N)c(OC)c1,6.25,0,–,–,Activity ([6]; filed as antagonist): Antagonist
